# ABCG2 inh = blocks JC-1 efflux by human ABCG2 transporter | IgMXP3 cells, flow cytometry | 0.1% of 190,000 active | inhibition, % at 6.6 µM;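 active = inhibition above 80%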;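 note: 0% = DMSO and 100% = nicardipine control wells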
#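 Assay system – ABCG2 IgMXP3 and barcoded ABCB1 CCRF-Adr cell mix · Input – 3 million cells/mL in well · Reagent – JC-1 fluorescent substrate · Compound – single test compound dose, 6.6 µM final · Timing – 10 min exposure at 25 °C with rotation, no wash · Detection – flow cytometry of retained JC-1 fluorescence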
# RGS8-Gao = human RGS8-Galphao interaction regulation; P09471; 0.34% of 220,000 active; response (percent of control binding), % at 10 µM; multiplexed bead flow cytometry, RGS8-Galphao binding; actives lie on both sides; in the data active = response below about 60% or above about 140%; inactive = in between;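 note: Galphao activated as the GDP aluminium fluoride complex binding bead-coupled RGS8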
# RGS7-Gao = modulates binding of RGS7 to human Galphao | P09471 | Multiplexed bead flow cytometry; actives lie on both sides | binding response (% of control), % at 10 µM | 0.35% of 220,000 active | AID 1439; in the data active = binding response below about 49% or above about 150%; inconclusive = no clear call, values can overlap the other calls; inactive = in between;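 note: fluorescent Galphao held in activated GDP-AlF4 state binding bead-coupled RGS7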
# ABCB1 inh = blocks JC-1 efflux by human ABCB1 transporter. P08183. CCRF-Adr cells, flow cytometry. inhibition, % at 6.6 µM. 0.067% of 190,000 active. AID 1326; in the data active = inhibition above about 40%;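 note: 0% = vehicle and 100% = reference inhibitor; higher value means more JC-1 retained so stronger ABCB1 efflux block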
# Target sequence (P08183 whole entry, looked up): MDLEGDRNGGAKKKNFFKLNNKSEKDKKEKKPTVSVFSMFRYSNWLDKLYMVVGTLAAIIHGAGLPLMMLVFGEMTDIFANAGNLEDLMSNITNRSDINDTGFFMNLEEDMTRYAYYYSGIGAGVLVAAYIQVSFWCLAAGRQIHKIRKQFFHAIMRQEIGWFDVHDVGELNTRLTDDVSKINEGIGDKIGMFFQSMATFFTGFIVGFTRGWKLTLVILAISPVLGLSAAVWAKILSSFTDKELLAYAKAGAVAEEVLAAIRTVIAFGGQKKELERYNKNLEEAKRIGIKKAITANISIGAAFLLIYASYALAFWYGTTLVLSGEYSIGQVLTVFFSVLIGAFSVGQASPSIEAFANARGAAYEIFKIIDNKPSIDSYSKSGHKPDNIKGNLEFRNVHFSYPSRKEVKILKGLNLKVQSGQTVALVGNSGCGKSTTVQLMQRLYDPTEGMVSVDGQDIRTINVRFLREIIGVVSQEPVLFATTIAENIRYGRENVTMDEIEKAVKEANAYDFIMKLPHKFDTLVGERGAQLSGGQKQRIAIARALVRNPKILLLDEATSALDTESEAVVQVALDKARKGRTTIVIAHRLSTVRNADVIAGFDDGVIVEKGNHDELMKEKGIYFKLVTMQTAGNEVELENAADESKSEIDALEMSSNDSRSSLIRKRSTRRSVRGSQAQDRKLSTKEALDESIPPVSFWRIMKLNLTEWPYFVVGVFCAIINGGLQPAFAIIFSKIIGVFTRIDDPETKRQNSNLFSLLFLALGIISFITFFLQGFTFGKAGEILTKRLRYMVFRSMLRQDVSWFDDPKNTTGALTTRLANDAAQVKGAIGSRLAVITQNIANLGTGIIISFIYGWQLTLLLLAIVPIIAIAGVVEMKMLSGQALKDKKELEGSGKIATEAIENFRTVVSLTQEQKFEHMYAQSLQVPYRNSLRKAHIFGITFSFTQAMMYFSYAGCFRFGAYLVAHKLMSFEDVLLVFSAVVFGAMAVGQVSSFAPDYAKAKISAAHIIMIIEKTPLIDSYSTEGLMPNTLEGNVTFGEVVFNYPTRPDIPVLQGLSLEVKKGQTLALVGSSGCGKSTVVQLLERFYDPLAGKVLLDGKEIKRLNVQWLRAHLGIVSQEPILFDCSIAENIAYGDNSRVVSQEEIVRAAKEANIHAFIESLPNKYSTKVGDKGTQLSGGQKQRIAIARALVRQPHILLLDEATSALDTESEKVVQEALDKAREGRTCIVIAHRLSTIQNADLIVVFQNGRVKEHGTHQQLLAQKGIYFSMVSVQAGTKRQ
# RGS4-Gao reg = modulates binding of RGS4 to human Galphao; Multiplexed bead flow cytometry; actives lie on both sides; AID 1415; 0.33% of 220,000 active; P09471; binding response (% of control), % at 10 µM; in the data active = binding response below about 49% or above about 150%; inactive = in between;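 note: fluorescent Galphao activated with aluminum fluoride binding bead-coupled RGS4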
# RGS16-Gao = modulates binding between human RGS16 and Galphao; O15492+P09471; bead-based flow cytometry RGS16-Galphao binding, fluorescence; actives lie on both sides; binding response (% of control), % at 10 µM; 0.38% of 220,000 active;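 note: Galphao activated by GDP with aluminum fluoride before binding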
# RGS-Gao = regulators of human RGS4-Galphao interaction | 99% of 1,600 active | RGS4–Galpha-o binding response, % at 10 µM | multiplexed bead flow cytometry, RGS–Galpha-o binding | shares compounds with RGS16-Gao;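 note: fluorescently labeled Galpha-o bound to GDP with aluminium fluoride binding biotinylated RGS beads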
# Biotin-avidin = interferes with biotinylated probe binding to avidin beads; shares compounds with RGS16-Gao; streptavidin beads, fluorescein-biotin binding, flow cytometry; inhibition, % at 10 µM; 1,700 tested, under 10 active;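 active = inhibition above 50%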;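 note: median green fluorescence of gated singlet beads compared with DMSO control wells; 0% = DMSO wells and 100% = complete loss of bead fluorescence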
# RGS8-Gao single = confirmation of regulators of human RGS8-Galphao interaction; shares compounds with RGS16-Gao; bead-based flow cytometry RGS8-Galphao binding, fluorescence; actives lie on both sides; binding response (% of control), % at 10 µM; 3% of 1,700 active; AID 1836; in the data active = binding response below about 72% or above about 130%; inactive = in between;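 note: Galphao activated as GDP AlF4 complex before binding bead RGS8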
# RGS7-Gao single = confirmation of regulators of human RGS7-Galphao interaction; shares compounds with RGS16-Gao; bead-based flow cytometry RGS7-Galphao binding; actives lie on both sides; response (percent of control binding), % at 10 µM; 7.8% of 1,700 active; AID 1837; in the data active = response below about 75% or above about 130%; inactive = in between;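 note: fluorescent Galphao activated with GDP and aluminum fluoride binding bead-coupled RGS7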
# RGS16-Gao single = confirmation of regulators of human RGS16-Galphao interaction; bead-based flow cytometry, RGS16-Galphao binding; actives lie on both sides; response (% of control binding), % at 10 µM; 4% of 1,700 active; shares compounds with RGS16-Gao; in the data active = response below about 74% or above about 130%; inactive = in between;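 note: Galphao activated as the GDP aluminium fluoride complex binding bead-coupled RGS16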
# RGS4-Gao single = RGS4-Galphao interaction regulation, single point confirmation; shares compounds with RGS16-Gao; RGS4-Galphao binding, multiplexed bead flow cytometry; actives lie on both sides; binding response (% of control), % at 10 µM; 4% of 1,700 active; AID 1840; in the data active = binding response below about 74% or above about 130%; inactive = in between
# RGS19-Gao single = RGS19-Galphao interaction regulation, single point confirmation. shares compounds with RGS16-Gao. bead-based flow cytometry RGS19-Galphao binding; actives lie on both sides. response (percent of control binding), % at 10 µM. 5% of 1,700 active. AID 1841; in the data active = response below about 50% or above about 160%; inactive = in between;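 note: 100% = no compound control and 0% = blank background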
# An asterisk follows results filed as active; ? = inconclusive; nt = no result given; [ ] = dose if it differs, or a comment. Most compounds without a hit are left out; they make up all but 0.83% or so of the library. Unless noted, the rule behind the calls is not given here.
SMILES,ABCG2 inh,RGS8-Gao,RGS7-Gao,ABCB1 inh,RGS4-Gao reg,RGS16-Gao,RGS-Gao,Biotin-avidin,RGS8-Gao single,RGS7-Gao single,RGS16-Gao single,RGS4-Gao single,RGS19-Gao single
O=C(NC(=O)c1ccc(F)cc1F)Nc1ccc(Cl)cc1,nt,100,?,nt,96,95,nt,nt,nt,nt,nt,nt,nt
CCCCSc1ccc(NC(=O)c2cccnc2)cc1,6,101,101,1,101,98,nt,nt,nt,nt,nt,nt,nt
Nc1nc(N2CCN(Cc3ccccc3)CC2)n[nH]1,1,103,100,0,102,99,nt,nt,nt,nt,nt,nt,nt
CSc1ccc(S(=O)(=O)N(CC(=O)NN=C2CCN(C)CC2)c2ccc(C)cc2)cc1,-1,99,174*[activator],0,112,101,112*,1,102,125*[activator],113,112,195*[activator]
c1ccc2c(c1)OCCOCCOc1ccccc1OCCOCCO2,2,145*[activator],191*[activator],2,187*[activator],75,nt,1,109,116,114,104,143
Cc1ccc(C(C)NC(=O)C2CCCO2)cc1C (stereo not given),0,nt,nt,0,nt,nt,nt,0,98,103,100,100,87
CC(OC(=O)C1CCCCC1)c1nc2ccccc2[nH]1 (stereo not given),14,103,104,1,103,99,nt,nt,nt,nt,nt,nt,nt
CCOC(=O)N1CCN(C(=O)Cn2nc(-c3ccc(Cl)cc3)ccc2=O)CC1,4,94,98,1,99,79,nt,nt,nt,nt,nt,nt,nt
Nc1nc(N2CCN(C(c3ccccc3)c3ccccc3)CC2)n[nH]1,0,57*,39*,0,82,91,82*,3,100,88,95,94,86
Cc1nn(C(C)C(=O)O)c(=O)c2ccccc12 (stereo not given),2,90,95,0,94,67,nt,nt,nt,nt,nt,nt,nt
Cc1cc2c(=O)n(CC(=O)N3CCN(c4ccc(F)cc4)CC3)cnc2s1,1,99,96,0,98,97,nt,nt,nt,nt,nt,nt,nt
Cc1cc(C(=O)N2CCN(CCc3ccccc3)CC2)no1,-1,172*[activator],224*[activator],0,227*[activator],303*[activator],nt,1,93,58*,70*,73*,39*
CCn1c(=O)n(CC(=O)NC2CCCC(C)C2C)c(=O)c2ccccc21 (stereo not given),5,115,198*[activator],1,119,178,119*,nt,nt,nt,nt,nt,nt
COc1ccc(NC(=O)N2CCN(S(C)(=O)=O)CC2)c(OC)c1,7,100,?,2,99,98,nt,nt,nt,nt,nt,nt,nt
O=C(CSCc1ccc(Cl)cc1)N/N=C/c1ccco1,6,100,99,0,99,99,nt,nt,nt,nt,nt,nt,nt
COCCn1c(C)cc(C(=O)CSc2nc3ccccc3c(=O)n2Cc2ccco2)c1C,32,104,100,19,101,105,nt,nt,nt,nt,nt,nt,nt
